ChEMBL document CHEMBL4354873, “Rationally Designed Small-Molecule Inhibitors Targeting an Unconventional Pocket on the TLR8 Protein-Protein Interface” (J Med Chem, 2020)
The source made the active and inactive calls.

Key:
Type in all cases: cell-based
[1] = molecular target: T1, Toll-like receptor 8 (Homo sapiens) (UniProt Q9NR97); experiment: Inhibition of human TLR8 expressed in HEK-Blue cells assessed as inhibition of ssRNA06-induced NF-kappaB activation measured after 24 hrs by quanti-blue based SEAP reporter gene assay
T1 sequence (whole entry): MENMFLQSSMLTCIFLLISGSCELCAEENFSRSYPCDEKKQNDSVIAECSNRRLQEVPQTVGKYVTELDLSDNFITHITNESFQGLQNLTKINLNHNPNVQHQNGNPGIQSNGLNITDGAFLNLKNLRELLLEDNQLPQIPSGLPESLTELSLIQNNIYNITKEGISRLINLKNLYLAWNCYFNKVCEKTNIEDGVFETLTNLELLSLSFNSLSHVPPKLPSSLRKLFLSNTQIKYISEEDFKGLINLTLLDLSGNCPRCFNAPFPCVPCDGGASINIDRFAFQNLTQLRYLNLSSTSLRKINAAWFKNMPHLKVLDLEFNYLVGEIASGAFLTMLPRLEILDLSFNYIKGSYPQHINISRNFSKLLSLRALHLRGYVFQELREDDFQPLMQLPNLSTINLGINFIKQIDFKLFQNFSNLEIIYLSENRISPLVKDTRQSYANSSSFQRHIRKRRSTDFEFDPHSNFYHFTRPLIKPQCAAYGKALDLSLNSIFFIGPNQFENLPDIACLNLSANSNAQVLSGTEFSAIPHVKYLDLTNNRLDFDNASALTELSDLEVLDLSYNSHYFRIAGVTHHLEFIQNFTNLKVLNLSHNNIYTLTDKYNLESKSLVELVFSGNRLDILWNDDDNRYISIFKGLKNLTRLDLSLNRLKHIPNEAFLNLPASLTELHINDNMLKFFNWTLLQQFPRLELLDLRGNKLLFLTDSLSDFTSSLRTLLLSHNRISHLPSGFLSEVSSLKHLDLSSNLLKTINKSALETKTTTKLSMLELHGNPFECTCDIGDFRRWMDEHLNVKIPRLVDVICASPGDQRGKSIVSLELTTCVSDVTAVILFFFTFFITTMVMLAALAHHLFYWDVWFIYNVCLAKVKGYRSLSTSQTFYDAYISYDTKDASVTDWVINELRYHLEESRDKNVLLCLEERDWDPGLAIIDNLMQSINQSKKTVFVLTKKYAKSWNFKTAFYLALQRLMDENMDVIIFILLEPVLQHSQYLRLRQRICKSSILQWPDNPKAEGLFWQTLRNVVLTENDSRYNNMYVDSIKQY
Outline: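 HEK-Blue TLR8 cells, 4 × 10⁴/well, stimulated with ssRNA06 in the presence of varying compound concentrations for 24 h at 37 °C. SEAP read with QUANTI-Blue at 620 nm. Normalized so ligand-treated cells are 100% activation and untreated cells 0%.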

[2] = molecular target: T1, Toll-like receptor 8 (Homo sapiens); experiment: Inhibition of human TLR8 expressed in HEK-Blue cells assessed as inhibition of R848-induced TNFalpha mRNA level at 1 uM measured after 8 hrs by Trizol reagent based qRT-PCR analysis
Outline: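 RT-qPCR: HEK-Blue TLR8 cells seeded at 1 × 10⁶/well and grown 24 h, then switched to serum-free medium. Treated with R848 4 µg/mL ± compound 1 µM for 8 h. Total RNA extracted with TRIzol, reverse transcribed, TNF-α and IL-8 mRNA quantified. Three independent biological replicates, mean ± s.d.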

[3] = molecular target: T1, Toll-like receptor 8 (Homo sapiens); experiment: Inhibition of TLR8 in human monocytes assessed as reduction in R848-induced phosphorylated IRAK4 expression measured after 2 hrs by Western blot analysis
Outline: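 Monocyte cell lines, 2 × 10⁶/well, differentiated with PMA 100 ng/mL for 24 h. After washes, cells in unsupplemented RPMI received R848 1 µg/mL with varying compound concentrations for 2 h. Nuclear/cytoplasmic fractions extracted and resolved on 10% SDS-PAGE. Blots probed for p65, TRAF3 and p-IRAK4 (1:1000); lamin A/C (nuclear) and β-actin (cytoplasmic) as loading controls.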

Measured: inhibition

CSc1nnc(CCCO)n1-c1cc(C)c(C)c(C)c1
active: [1] Dose-dependent effect | [2] | [3] Dose-dependent effect
